Reference: ChEMBL document CHEMBL1146037, “Design and discovery of a novel dipeptidyl-peptidase IV (CD26)-based prodrug approach” (J Med Chem, 2006)
Calls of active or inactive are those of the source. The rule behind the calls is not given here.

Key:
[1] = molecular target: T1, Dipeptidyl peptidase 4 (Homo sapiens, UniProt P27487); test: Conversion of prodrug to parent drug NAP-TSAO-T catalyzed by CD26 after 4 hrs; assay type: ADME; parameters: concentration or dose not given beside the values
[2] = tested on: MT4; test: Antiviral activity against HIV2 assessed as inhibition of HIV2-induced cytopathicity in MT4 cells; assay type: functional, cell-based
In short: (§1)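 CEM and MT-4 cell cultures infected with HIV-1 or HIV-2, with compounds diluted into culture medium from DMSO stocks. Antiviral activity is read at day 4 post-infection and reported as EC50.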

[3] = molecular target: T1, Dipeptidyl peptidase 4; test: Conversion of prodrug to parent drug NAP-TSAO-T catalyzed by CD26 after 24 hrs; assay type: ADME; parameters: concentration or dose not given beside the values
[4] = tested on: CCRF-CEM; test: Antiproliferative activity against human CEM cell line; assay type: functional
In short: (§2)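 Cytostatic assay: compounds made up as DMSO stocks and diluted in culture medium. CC50 is the concentration that inhibits MT-4 or CEM cell proliferation by 50%.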

[5] = tested on: MT4; test: Antiproliferative activity against human MT4 cell line; assay type: functional; in short: as §2
[6] = tested on: CCRF-CEM; test: Antiviral activity against HIV1 assessed as inhibition of HIV1-induced cytopathicity in CEM cells; assay type: functional, cell-based; settings: Homo sapiens; in short: as §1
[7] = tested on: MT4; test: Antiviral activity against HIV1 assessed as inhibition of HIV1-induced cytopathicity in MT4 cells; assay type: functional, cell-based; settings: Homo sapiens; in short: as §1
[8] = tested on: CCRF-CEM; test: Antiviral activity against HIV2 assessed as inhibition of HIV2-induced cytopathicity in CEM cells; assay type: functional, cell-based; in short: as §1
[9] = molecular target: Human immunodeficiency virus type 1 reverse transcriptase (Human immunodeficiency virus 1, UniProt Q72547); test: Inhibition of recombinant HIV1 reverse transcriptase
[10] = molecular target: T1, Dipeptidyl peptidase 4; test: Conversion of prodrug to parent drug NAP-TSAO-T catalyzed by CD26 after 1 hr; assay type: ADME; parameters: concentration or dose not given beside the values
[11] = species on record: Bos taurus; test: Inhibition of bovine serum-catalyzed prodrug Val-Pro-NAP-TSAO-T conversion to parent drug NAP-TSAO-T; assay type: organism-based; settings: cattle
[12] = species on record: Homo sapiens; test: Inhibition of human serum-catalyzed prodrug Val-Pro-NAP-TSAO-T conversion to parent drug NAP-TSAO-T; assay type: organism-based
[13] = molecular target: T1, Dipeptidyl peptidase 4; test: Inhibition of CD26-catalyzed GlyPro-pNA hydrolysis

T1 sequence (P27487 whole entry): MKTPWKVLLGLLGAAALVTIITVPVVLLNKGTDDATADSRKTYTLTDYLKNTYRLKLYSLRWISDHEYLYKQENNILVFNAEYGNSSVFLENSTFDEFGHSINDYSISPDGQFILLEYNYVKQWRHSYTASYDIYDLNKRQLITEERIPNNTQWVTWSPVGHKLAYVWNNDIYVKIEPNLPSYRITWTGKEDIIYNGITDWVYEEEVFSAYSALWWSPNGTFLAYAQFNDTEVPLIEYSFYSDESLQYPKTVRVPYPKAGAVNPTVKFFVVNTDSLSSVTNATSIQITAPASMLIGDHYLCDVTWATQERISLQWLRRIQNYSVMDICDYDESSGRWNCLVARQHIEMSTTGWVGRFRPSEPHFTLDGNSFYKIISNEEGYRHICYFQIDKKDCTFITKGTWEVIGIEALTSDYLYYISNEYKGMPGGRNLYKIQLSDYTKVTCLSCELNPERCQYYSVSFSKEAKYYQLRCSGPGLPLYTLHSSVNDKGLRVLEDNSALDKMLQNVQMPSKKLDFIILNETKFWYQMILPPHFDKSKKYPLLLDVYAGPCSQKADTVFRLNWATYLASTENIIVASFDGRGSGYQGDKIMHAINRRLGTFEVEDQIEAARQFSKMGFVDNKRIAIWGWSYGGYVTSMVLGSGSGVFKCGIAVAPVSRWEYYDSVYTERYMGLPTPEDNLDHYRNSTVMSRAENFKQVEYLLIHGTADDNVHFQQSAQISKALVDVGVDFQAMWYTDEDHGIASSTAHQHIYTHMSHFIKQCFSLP

Compound	Activity [1]	Activity [2]	Activity [3]	CC50 [4]	CC50 [5]	EC50 [6]	EC50 [7]	Activity [8]	IC50 [9]	Activity [10]	Inhibition [11]	Inhibition [12]	Activity [13]
Cc1cn(C2OC(CO[Si](C)(C)C(C)(C)C)C3(OS(=O)(=O)C=C3N)C2O[Si](C)(C)C(C)(C)C)c(=O)n(CCCNC(=O)[C@@H]2CCCN2C(=O)[C@@H](N)CCC(=O)O)c1=O (some centres not stated)	48%	inactive	92%	30 µM	64 µM	0.26 µM	0.49 µM	inactive					
Cc1cn(C2OC(CO[Si](C)(C)C(C)(C)C)C3(OS(=O)(=O)C=C3N)C2O[Si](C)(C)C(C)(C)C)c(=O)n(CCCNC(=O)[C@H](C)NC(=O)[C@@H](N)C(C)C)c1=O (some centres not stated)	6.5%	inactive	35%	11 µM	22 µM	0.08 µM	0.23 µM	inactive	5.4 µM	0%			
CC[C@H](C)[C@H](N)C(=O)N1CCC[C@H]1C(=O)N[C@H](C(=O)O)[C@@H](C)CC [DIPROTIN A]											> 80%	> 80%	
Cc1cn(C2OC(CO[Si](C)(C)C(C)(C)C)C3(OS(=O)(=O)C=C3N)C2O[Si](C)(C)C(C)(C)C)c(=O)n(CCCNC(=O)[C@@H]2CCCN2C(=O)[C@@H](N)Cc2ccc(O)cc2)c1=O (some centres not stated)	66%	inactive	79%	10 µM	11 µM	0.15 µM	0.14 µM	inactive	8.1 µM	43%			
Cc1cn(C2OC(CO[Si](C)(C)C(C)(C)C)C3(OS(=O)(=O)C=C3N)C2O[Si](C)(C)C(C)(C)C)c(=O)n(CCCNC(=O)[C@H](CC(C)C)NC(=O)[C@@H](N)C(C)C)c1=O (some centres not stated)	0%	inactive	0%	11 µM	13 µM	0.19 µM	0.21 µM	inactive	4.6 µM	0%			
Cc1cn(C2OC(CO[Si](C)(C)C(C)(C)C)C3(OS(=O)(=O)C=C3N)C2O[Si](C)(C)C(C)(C)C)c(=O)n(CCCNC(=O)[C@@H](NC(=O)[C@@H]2CCCN2C(=O)[C@@H](N)C(C)C)C(C)C)c1=O (some centres not stated)		inactive		11 µM	11 µM	0.07 µM	0.22 µM	inactive	4.4 µM				
Cc1cn(C2OC(CO[Si](C)(C)C(C)(C)C)C3(OS(=O)(=O)C=C3N)C2O[Si](C)(C)C(C)(C)C)c(=O)n(CCCNC(=O)[C@@H]2[C@@H](O)[C@@H](O)CN2C(=O)[C@@H](N)C(C)C)c1=O (some centres not stated)	0%	inactive	0%	51 µM	46 µM	0.35 µM	0.77 µM	inactive	4.8 µM	0%			
Cc1cn(C2OC(CO[Si](C)(C)C(C)(C)C)C3(OS(=O)(=O)C=C3N)C2O[Si](C)(C)C(C)(C)C)c(=O)n(CCCNC(=O)[C@@H]2CCCN2C(=O)[C@@H](N)CC(N)=O)c1=O (some centres not stated)	27%	inactive	73%	25 µM	22 µM	0.37 µM	0.59 µM	inactive	4 µM				
Cc1cn(C2OC(CO[Si](C)(C)C(C)(C)C)C3(OS(=O)(=O)C=C3N)C2O[Si](C)(C)C(C)(C)C)c(=O)n(CCCNC(=O)[C@@H]2CCCN2C(=O)[C@@H](N)CCCCN)c1=O (some centres not stated)	85%	inactive	99%	47 µM	87 µM	0.16 µM		inactive	4.7 µM				
Cc1cn(C2OC(CO[Si](C)(C)C(C)(C)C)C3(OS(=O)(=O)C=C3N)C2O[Si](C)(C)C(C)(C)C)c(=O)n(CCCNC(=O)[C@@H]2CCCN2C(=O)[C@@H](N)Cc2ccccc2)c1=O (some centres not stated)	37%	inactive	58%	14 µM	19 µM	0.1 µM	0.2 µM	inactive					
Cc1cn(C2OC(CO[Si](C)(C)C(C)(C)C)C3(OS(=O)(=O)C=C3N)C2O[Si](C)(C)C(C)(C)C)c(=O)n(CCCNC(=O)[C@@H]2CCCN2C(=O)[C@H](C)N)c1=O (some centres not stated)	81%	inactive	88%	19 µM	20 µM	0.42 µM	0.3 µM	inactive					
Cc1cn(C2OC(CO[Si](C)(C)C(C)(C)C)C3(OS(=O)(=O)C=C3N)C2O[Si](C)(C)C(C)(C)C)c(=O)n(CCCNC(=O)[C@@H]2CCCN2C(=O)CN)c1=O (some centres not stated)	20%	inactive	58%	51 µM	13 µM	0.2 µM	0.39 µM	inactive	13 µM	5%			
Cc1cn(C2OC(CO[Si](C)(C)C(C)(C)C)C3(OS(=O)(=O)C=C3N)C2O[Si](C)(C)C(C)(C)C)c(=O)n(CCCNC(=O)[C@H]2CCCN2C(=O)[C@@H](N)C(C)C)c1=O (some centres not stated)	2.2%	inactive	4.2%	11 µM	22 µM	0.09 µM	0.49 µM	inactive	22 µM	0%			
Cc1cn(C2OC(CO[Si](C)(C)C(C)(C)C)C3(OS(=O)(=O)C=C3N)C2O[Si](C)(C)C(C)(C)C)c(=O)n(CCCNC(=O)[C@H](Cc2ccccc2)NC(=O)[C@@H](N)C(C)C)c1=O (some centres not stated)	0%	inactive	0%	10 µM	14 µM	0.09 µM	0.26 µM	inactive	6.8 µM	0%			
Cc1cn(C2OC(CO[Si](C)(C)C(C)(C)C)C3(OS(=O)(=O)C=C3N)C2O[Si](C)(C)C(C)(C)C)c(=O)n(CCCNC(=O)[C@@H](N)C(C)C)c1=O (some centres not stated)		inactive		9.6 µM	8.2 µM	0.06 µM	0.3 µM	inactive	6.7 µM				
Cc1cn(C2OC(CO[Si](C)(C)C(C)(C)C)C3(OS(=O)(=O)C=C3N)C2O[Si](C)(C)C(C)(C)C)c(=O)n(CCCNC(=O)[C@@H]2CCCN2C(=O)[C@@H](NC(=O)OCc2ccccc2)C(C)C)c1=O (some centres not stated)	0%		0%							0%			Not Active
Cc1cn(C2OC(CO[Si](C)(C)C(C)(C)C)C3(OS(=O)(=O)C=C3N)C2O[Si](C)(C)C(C)(C)C)c(=O)n(CCCNC(=O)CNC(=O)[C@@H](N)C(C)C)c1=O (some centres not stated)	0%	inactive	0%	10 µM	9.9 µM	0.05 µM	0.14 µM	inactive	3.8 µM	0%			
Cc1cn([C@@H]2O[C@H](CO[Si](C)(C)C(C)(C)C)[C@@]3(OS(=O)(=O)C=C3N)[C@H]2O[Si](C)(C)C(C)(C)C)c(=O)n(CCCN)c1=O		inactive		12 µM	14 µM	0.14 µM	0.52 µM	inactive					
Cc1cn(C2OC(CO[Si](C)(C)C(C)(C)C)C3(OS(=O)(=O)C=C3N)C2O[Si](C)(C)C(C)(C)C)c(=O)n(CCCNC(=O)[C@@H]2C[C@@H](O)CN2C(=O)[C@@H](N)C(C)C)c1=O (some centres not stated)	18%	inactive	43%	15 µM	10 µM	0.4 µM	0.41 µM	inactive	16 µM	4.1%			
CC[C@H](C)[C@H](N)C(=O)N1CCCC1											> 80%	> 80%	
Cc1cn(C2OC(CO[Si](C)(C)C(C)(C)C)C3(OS(=O)(=O)C=C3N)C2O[Si](C)(C)C(C)(C)C)c(=O)n(CCCNC(=O)[C@@H]2C[C@@H](OCc3ccccc3)CN2C(=O)[C@@H](N)C(C)C)c1=O (some centres not stated)	0%	inactive	0%	2.1 µM	2 µM	0.09 µM	0.27 µM	inactive	28 µM				
Cc1cn(C2OC(CO[Si](C)(C)C(C)(C)C)C3(OS(=O)(=O)C=C3N)C2O[Si](C)(C)C(C)(C)C)c(=O)n(CCCNC(=O)[C@@H]2CCCN2C(=O)[C@@H](N)CC(=O)O)c1=O (some centres not stated)	7.9%	inactive	30%	≥ 125 µM	69 µM	1.1 µM	1.2 µM	inactive	7.2 µM				
